Laboratory results taken from ChEMBL document CHEMBL4138300 (ACS Med Chem Lett, 2018).
The source made the active and inactive calls. No cut-off for these calls is given here.

Key:
EZH2 (Homo sapiens) = test: Inhibition of human N-terminal His-tagged EZH2/flag-tagged EED/SUZ12/AEBP2/RBAP48 A677G mutant (2 to end residues) expressed in baculovirus infected Sf9 insect cells using histone H3 (1 to 50 residues)-GGK as substrate after 2 hrs in presence of SAM by fluorescence assay
Pfeiffer [1] = test: Cytotoxicity against human Pfeiffer cells assessed as decrease in cell viability after 5 days by CellTiter-Glo reagent based luminescence assay; type: functional; conditions: 120 h
[2] = Stability of the compound in rat liver microsomes; type: ADME, microsome
[3] = Stability of the compound in human liver microsomes; type: ADME, microsome
Mus musculus [4] = test: Toxicity in athymic nude mouse xenografted with human Pfeiffer cells assessed as body weight loss at 10 to 100 mg/kg, po qd administered for 20 days measured twice per week; type: organism-based; conditions: in vivo, 480 h
Rattus norvegicus = test: Apparent volume of distribution during terminal phase in Sprague-Dawley rat at 0.5 mg/kg, iv; type: ADME, organism-based; conditions: in vivo
Method in brief: (§1)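 Single intravenous dose: rats 0.5 mg/kg, mice 1.0 mg/kg. Plasma exposure and terminal-phase parameters were calculated from the concentration–time profile. These serve as the iv reference for bioavailability.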

Pfeiffer [5] = test: Antitumor activity against human Pfeiffer cells xenografted in athymic nude mouse assessed as tumor growth inhibition at 10 mg/kg, po qd administered for 20 days measured twice per week; type: functional; conditions: 480 h, read-out: TGI
Method in brief: (§2)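 Pfeiffer xenografts were grown to about 150-200 mm³ before dosing. The compound was given orally once daily for 20 days at the dose in each line (10, 30 or 100 mg/kg), with a reference EZH2 inhibitor dosed at 100 mg/kg. Tumor growth inhibition was expressed as percent reduction in tumor size.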

Pfeiffer [6] = test: Antitumor activity against human Pfeiffer cells xenografted in athymic nude mouse assessed as tumor growth inhibition at 100 mg/kg, po qd administered for 20 days measured twice per week; type: functional
Method in brief: as §2

[7] = Cmax in Sprague-Dawley rat at 5 mg/kg administered via oral gavage; type: ADME, organism-based; parameters: dose 5 mg/kg, route oral; conditions: in vivo
Method in brief: (§3)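 Single oral dose given as a CMC-Na suspension: rats 5 mg/kg, mice 10 mg/kg. Oral bioavailability was set against the matching iv arm (rats 0.5 mg/kg, mice 1.0 mg/kg).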

[8] = AUC (0 to t) in ICR mouse at 10 mg/kg administered via oral gavage; type: ADME, organism-based; conditions: in vivo
Method in brief: as §3

[9] = AUC (0 to t) in Sprague-Dawley rat at 5 mg/kg administered via oral gavage; type: ADME, organism-based; conditions: in vivo
Method in brief: as §3

[10] = AUC (0 to t) in Sprague-Dawley rat at 0.5 mg/kg, iv; type: ADME, organism-based; conditions: in vivo
Method in brief: as §1

[11] = molecular target: T1, Histone-lysine N-methyltransferase EZH2 (Homo sapiens, UniProt Q15910); test: Inhibition of EZH2 in human WSU-DLCL2 cells assessed as reduction in H3K27 trimethylation after 3 days by Western blot analysis; type: cell-based
Target sequence in this assay (Q15910 whole entry): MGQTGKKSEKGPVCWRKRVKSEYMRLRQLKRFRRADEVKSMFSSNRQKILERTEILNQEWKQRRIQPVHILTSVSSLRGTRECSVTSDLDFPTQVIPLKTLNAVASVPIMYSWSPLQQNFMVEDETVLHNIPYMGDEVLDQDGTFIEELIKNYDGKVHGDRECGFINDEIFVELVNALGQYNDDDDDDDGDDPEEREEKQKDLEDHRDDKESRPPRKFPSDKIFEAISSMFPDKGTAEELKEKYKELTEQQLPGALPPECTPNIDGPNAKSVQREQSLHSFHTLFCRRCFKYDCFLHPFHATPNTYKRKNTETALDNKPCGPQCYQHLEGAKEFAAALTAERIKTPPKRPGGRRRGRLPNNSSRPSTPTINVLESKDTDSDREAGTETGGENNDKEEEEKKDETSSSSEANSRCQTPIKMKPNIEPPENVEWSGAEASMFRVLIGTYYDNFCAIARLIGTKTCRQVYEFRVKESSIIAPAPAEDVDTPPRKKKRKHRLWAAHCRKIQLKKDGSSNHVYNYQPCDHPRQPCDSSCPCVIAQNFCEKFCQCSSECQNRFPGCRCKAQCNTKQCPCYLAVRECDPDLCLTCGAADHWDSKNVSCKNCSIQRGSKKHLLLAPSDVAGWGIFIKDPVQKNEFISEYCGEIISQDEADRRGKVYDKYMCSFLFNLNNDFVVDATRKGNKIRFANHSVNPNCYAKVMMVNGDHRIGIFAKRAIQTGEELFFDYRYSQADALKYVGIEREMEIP

[12] = Half life in ICR mouse at 10 mg/kg administered via oral gavage; type: ADME, organism-based; conditions: in vivo
Method in brief: as §3

[13] = Apparent volume of distribution during terminal phase in Sprague-Dawley rat at 5 mg/kg administered via oral gavage; type: ADME, organism-based; conditions: in vivo, read-out: Vz/F
Method in brief: as §3

[14] = Protein binding in mouse plasma; type: ADME, cell-free; conditions: read-out: PPB (converted)
[15] = Mean residence time (0 to infinity) in ICR mouse at 10 mg/kg administered via oral gavage; type: ADME, organism-based; conditions: in vivo
Method in brief: as §3

[16] = Half life in rat liver microsomes; type: ADME, microsome
[17] = Mean residence time (0 to infinity) in Sprague-Dawley rat at 5 mg/kg administered via oral gavage; type: ADME, organism-based; conditions: in vivo
Method in brief: as §3

[18] = Mean residence time (0 to infinity) in ICR mouse at 1 mg/kg, iv; type: ADME, organism-based; conditions: in vivo
Method in brief: as §1

[19] = Half life in human liver microsomes; type: ADME, microsome
[20] = AUC (0 to t) in ICR mouse at 1 mg/kg, iv; type: ADME, organism-based; conditions: in vivo
Method in brief: as §1

[21] = Apparent volume of distribution during terminal phase in ICR mouse at 10 mg/kg administered via oral gavage; type: ADME, organism-based; conditions: in vivo, read-out: Vz/F
Method in brief: as §3

[22] = Half life in Sprague-Dawley rat at 5 mg/kg administered via oral gavage; type: ADME, organism-based; conditions: in vivo
Method in brief: as §3

Pfeiffer [23] = test: Antitumor activity against human Pfeiffer cells xenografted in athymic nude mouse assessed as tumor growth inhibition administered po qd for 20 days measured twice per week; type: functional, organism-based
Method in brief: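 Pfeiffer xenografts were grown to about 150-200 mm³ before dosing. Compound was given orally once daily for 20 days at 10, 30 or 100 mg/kg. A reference EZH2 inhibitor (100 mg/kg) was run alongside. Tumor size reduction was the efficacy read-out.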

[24] = Mean residence time (0 to infinity) in Sprague-Dawley rat at 0.5 mg/kg, iv; type: ADME, organism-based; conditions: in vivo
Method in brief: as §1

[25] = Oral bioavailability in Sprague-Dawley rat at 5 mg/kg administered via gavage; type: ADME, organism-based; conditions: in vivo
Method in brief: as §3

Mus musculus [26] = test: Apparent volume of distribution during terminal phase in ICR mouse at 1 mg/kg, iv; type: ADME, organism-based; conditions: in vivo
Method in brief: as §1

[27] = Protein binding in human plasma; type: ADME, cell-free; conditions: read-out: PPB (converted)
Pfeiffer [28] = test: Antitumor activity against human Pfeiffer cells xenografted in athymic nude mouse assessed as tumor growth inhibition at 30 mg/kg, po qd administered for 20 days measured twice per week; type: functional; conditions: 480 h, read-out: TGI
Method in brief: as §2

[29] = molecular target: T1, Histone-lysine N-methyltransferase EZH2; test: Inhibition of EZH2 in human Pfeiffer cells assessed as reduction in H3K27 trimethylation after 3 days by Western blot analysis; type: cell-based
[30] = Oral bioavailability in ICR mouse at 10 mg/kg administered via gavage; type: ADME, organism-based; conditions: in vivo
Method in brief: as §3

[31] = Protein binding in rat plasma; type: ADME, cell-free; conditions: read-out: PPB (converted)
[32] = Apparent clearance during terminal phase in ICR mouse at 10 mg/kg administered via oral gavage; type: ADME, organism-based; conditions: in vivo, read-out: CLz/F
Method in brief: as §3

[33] = Apparent clearance during terminal phase in Sprague-Dawley rat at 5 mg/kg administered via oral gavage; type: ADME, organism-based; conditions: in vivo, read-out: CLz/F
Method in brief: as §3

[34] = Cmax in ICR mouse at 10 mg/kg administered via oral gavage; type: ADME, organism-based; parameters: dose 10 mg/kg, route oral; conditions: in vivo
Method in brief: as §3

## CCN(c1cc2oc(C(F)(F)F)cc2c(C(=O)NCc2c(OC)cc(C)[nH]c2=O)c1C)C1CCOCC1
EZH2 (Homo sapiens)
  IC50: 2.7 nM
Pfeiffer [1]
  IC50: 17 nM

## CCc1c(N(CC)C2CCOCC2)cc2oc(CN3CCOCC3)cc2c1C(=O)NCc1c(C)cc(C)[nH]c1=O
[2]
  Stability: Stable
EZH2 (Homo sapiens)
  IC50: 4.6 nM
[3]
  Stability: Stable
Pfeiffer [1]
  IC50: 14 nM

## CCN(c1cc2occc2c(C(=O)NCc2c(OC)cc(C)[nH]c2=O)c1C)C1CCOCC1
EZH2 (Homo sapiens)
  IC50: 4 nM
Pfeiffer [1]
  IC50: 20 nM

## CCN(c1cc2sccc2c(C(=O)NCc2c(C)cc(C)[nH]c2=O)c1C)C1CCOCC1
EZH2 (Homo sapiens)
  IC50: 6 nM
Pfeiffer [1]
  IC50: 1830 nM

## CCN(c1cc2occc2c(C(=O)NCc2ccc(C)[nH]c2=O)c1Cl)C1CCOCC1
EZH2 (Homo sapiens)
  IC50: 6.5 nM
Pfeiffer [1]
  IC50: 150 nM

## CCN(c1cc2occc2c(C(=O)NCc2c(C)cc(C)[nH]c2=O)c1C)C1CCOCC1
EZH2 (Homo sapiens)
  IC50: 4 nM
Pfeiffer [1]
  IC50: 240 nM

## CCc1c(N(CC)C2CCOCC2)cc2oc(C3CCN(C(C)C)CC3)cc2c1C(=O)NCc1c(C)cc(C)[nH]c1=O
Mus musculus [4]
  Activity: Non-Toxic
Rattus norvegicus
  Vz/F: 2.556 L/kg
Pfeiffer [5]
  inhibition in vivo at 10 mg/kg: 28%
Pfeiffer [6]; 480 h, read-out: TGI
  inhibition in vivo at 100 mg/kg: 97%
[7]
  Cmax: 93 ng/mL
[8]
  AUC(0-t): 774 ng·h/mL
[9]
  AUC(0-t): 239 ng·h/mL
[10]
  AUC(0-t): 325 ng·h/mL
[11]
  IC50: 55 nM
[12]
  half-life: 1.3 h
[13]
  Vd/F: 24.1 L/kg
[14]
  fraction unbound: 0.073
[15]
  MRT inf: 2.7 h
[16]
  half-life: > 0.5 h
[17]
  MRT inf: 3 h
[18]
  MRT inf: 1.3 h
[19]
  half-life: > 0.5 h
[20]
  AUC(0-t): 483 ng·h/mL
[21]
  Vd/F: 21.9 L/kg
[22]
  half-life: 1 h
Pfeiffer [23]
  TGI: Dose-dependent effect
Pfeiffer [1]
  IC50: 6 nM
[24]
  MRT inf: 1 h
[25]
  bioavailability: 9%
Mus musculus [26]
  Vz/F: 3.679 L/kg
[27]
  fraction unbound: 0.061
Pfeiffer [28]
  inhibition in vivo at 30 mg/kg: 83%
[29]
  IC50: 8 nM
  inhibition: Dose-dependent effect
[30]
  bioavailability: 16%
[31]
  fraction unbound: 0.06
[32]
  CL/F: 202 mL/min/kg
[33]
  CL/F: 287 mL/min/kg
[34]
  Cmax: 257 ng/mL

## CCN(c1cc2oc(C#N)cc2c(C(=O)NCc2c(OC)cc(C)[nH]c2=O)c1C)C1CCOCC1
EZH2 (Homo sapiens)
  IC50: 0.8 nM
Pfeiffer [1]
  IC50: 17 nM

## CCN(c1cc2oc(C)cc2c(C(=O)NCc2c(C)cc(C)[nH]c2=O)c1C)C1CCOCC1
EZH2 (Homo sapiens)
  IC50: 3.8 nM
Pfeiffer [1]
  IC50: 21 nM

## CCc1c(N(CC)C2CCOCC2)cc2occc2c1C(=O)NCc1c(OC)cc(C)[nH]c1=O
EZH2 (Homo sapiens)
  IC50: 3.3 nM
Pfeiffer [1]
  IC50: 15 nM

## CCN(c1cc2occc2c(C(=O)NCc2c(OC)cc(C)[nH]c2=O)c1C(F)(F)F)C1CCOCC1
EZH2 (Homo sapiens)
  IC50: 2000 nM

## CCN(c1cc(C(=O)NCc2c(OC)cc(C)[nH]c2=O)c2ccoc2c1)C1CCOCC1
EZH2 (Homo sapiens)
  IC50: 331 nM
Pfeiffer [1]
  IC50: > 5000 nM

## CCc1c(N(CC)C2CCOCC2)cc2oc(CN3CCCCC3)cc2c1C(=O)NCc1c(OC)cc(C)[nH]c1=O
[2]
  Stability: Stable
EZH2 (Homo sapiens)
  IC50: 6.4 nM
[3]
  Stability: Stable
Pfeiffer [1]
  IC50: 2 nM

## CCN(c1cc2occc2c(C(=O)NCc2c(C(F)(F)F)cc(C)[nH]c2=O)c1C)C1CCOCC1
EZH2 (Homo sapiens)
  IC50: 4.6 nM
Pfeiffer [1]
  IC50: 3300 nM

## CCc1c(N(CC)C2CCOCC2)cc2oc(CN3CCN(C)CC3)cc2c1C(=O)NCc1c(OC)cc(C)[nH]c1=O
[2]
  Stability: Stable
EZH2 (Homo sapiens)
  IC50: 0.1 nM
[3]
  Stability: Stable
Pfeiffer [1]
  IC50: 8 nM

## CCN(c1cc2oc(C3CC3)cc2c(C(=O)NCc2c(OC)cc(C)[nH]c2=O)c1C)C1CCOCC1
EZH2 (Homo sapiens)
  IC50: 0.5 nM
Pfeiffer [1]
  IC50: 11 nM

## CCN(c1cc2oc(C)cc2c(C(=O)NCc2c(OC)cc(C)[nH]c2=O)c1C)C1CCOCC1
EZH2 (Homo sapiens)
  IC50: 2.9 nM
Pfeiffer [1]
  IC50: 14 nM

## CCc1c(N(CC)C2CCOCC2)cc2oc(CN3CCOCC3)cc2c1C(=O)NCc1c(OC)cc(C)[nH]c1=O
[2]
  Stability: Stable
EZH2 (Homo sapiens)
  IC50: 7.8 nM
[3]
  Stability: Stable
Pfeiffer [1]
  IC50: 3 nM

## CCN(c1cc(-c2ccc(CN3CCOCC3)cc2)cc(C(=O)NCc2c(C)cc(C)[nH]c2=O)c1C)C1CCOCC1 [TAZEMETOSTAT]
Mus musculus [4]
  Activity: Non-Toxic
Pfeiffer [6]
  TGI: Active
Pfeiffer [1]
  IC50: 38 nM

## CCc1c(N(CC)C2CCOCC2)cc2oc(C3CCN(C)CC3)cc2c1C(=O)NCc1c(C)cc(C)[nH]c1=O
[8]
  AUC(0-t): 439 ng·h/mL
[16]
  half-life: > 1 h
[19]
  half-life: > 1 h
EZH2 (Homo sapiens)
  IC50: 6.1 nM
Pfeiffer [1]
  IC50: 7 nM

## CCc1cc(C)[nH]c(=O)c1CNC(=O)c1c(C)c(N(CC)C2CCOCC2)cc2occc12
EZH2 (Homo sapiens)
  IC50: 0.6 nM
Pfeiffer [1]
  IC50: 220 nM

## CCN(c1cc2oc(Cl)cc2c(C(=O)NCc2c(OC)cc(C)[nH]c2=O)c1C)C1CCOCC1
EZH2 (Homo sapiens)
  IC50: 0.4 nM
Pfeiffer [1]
  IC50: 21 nM

## CCN(c1cc2occ(C)c2c(C(=O)NCc2c(OC)cc(C)[nH]c2=O)c1C)C1CCOCC1
EZH2 (Homo sapiens)
  IC50: 5.9 nM
Pfeiffer [1]
  IC50: 1300 nM

## CCN(c1cc2oc(F)cc2c(C(=O)NCc2c(OC)cc(C)[nH]c2=O)c1C)C1CCOCC1
EZH2 (Homo sapiens)
  IC50: 4.1 nM
Pfeiffer [1]
  IC50: 160 nM
